From PubChem BioAssay
Most compounds without a hit are left out; they make up all but 3.1% or so of the library.
T cruzi inh = blocks replication of Trypanosoma cruzi. AID 1885. hit rate 1.4% among 300,000. inhibition, % (no concentration beside the values). T. cruzi beta-gal in NIH3T3, luminescence, 90 h;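 active = mean inhibition across valid replicates above about 55%, limit read from the data; inconclusive = mean below that limit but half or more replicates reach it; inactive = mean below it, under half of replicates reach it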;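 also: signal also drops with host cell toxicity which is not excluded here; higher percent means less beta-gal luminescence so fewer parasites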
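System – NIH/3T3 host cells with β-galactosidase reporter T. cruzi · Doses – single 50 nL compound addition per well in DMSO · Reagent – 5000 T. cruzi trypomastigotes/well · Medium – Low-serum DMEM with 2% FBS · Timing – ≥90 h infection period, 3 h prior cell attachment · Evaluation – parasite load inhibition, % · Technique – GalScreen luminescence, 60 min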
Beta apoptosis = beta cell apoptosis inhibition | INS-1E cytokine-induced death, ATP luminescence, 48 h; percent of positive-control rescue, neutral wells zero | protection from apoptosis, % (no concentration beside the values) | hit rate 0.8% among 300,000;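 active = Every replicate reaches about 75%, or at least half do and their mean reaches it too, limit read from the data; inconclusive = At least half of replicates reach the limit but their mean does not; inactive = Under half of replicates reach the limit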;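 also: higher means more ATP so stronger rescue from cytokine killing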
CSC inhib = cancer stem cell inhibition; hit rate 1.1% among 300,000; cancer stem cell-like cells viability, luminescence; inhibition, % at 7.5 µM; in the data active = inhibition above about 75%; inconclusive = no clear call, values can overlap the other calls; tested in HMLE shEcad cells
Calb FLC = affects C. albicans growth with fluconazole; C. albicans CaCi-2 + fluconazole, Alamar Blue growth, 48 h; growth inhibition, % (test concentration not listed); hit rate 0.57% among 300,000; AID 1979;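 active = growth inhibition above about 58% in most replicates, limit read from the data, passing the limit was not always enough; inconclusive = exactly half the replicates above a set limit; inactive = most replicates below a set limit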;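 also: all wells also contain fluconazole at 8 µg/ml as a sub-toxic cotreatment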
HIF activator = HIF pathway transcriptional activation | U2OS HRE-luciferase reporter, luminescence; normalized: DMSO 0%, desferrioxamine 100% | activation, % at 7.5 µM (by protocol) | hit rate 0.32% among 300,000;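 active = mean activation of at least 10% of the iron chelator positive control signal, with at least half of replicates also reaching 10%; inconclusive = mean and replicate majority disagree about reaching 10%; inactive = mean and most replicates under 10%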
PolyA inh = yeast polyadenylation inhibition; hit rate 0.02% among 300,000; activity score, % at 12 µM; S. cerevisiae SKY197-pL101 polyadenylation reporter, beta-gal luminescence; efflux-impaired pdr1/pdr3 knockout yeast; score 100 = 6 SD above DMSO;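 active = lowest replicate activity score at least 50, where 100 means six control SD above control mean; inconclusive = lowest score under 50 but half or more replicates reach 50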;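 also: yeast exposed to compound for 9 h at 30 °C; higher score means more reporter readthrough which indicates perturbed polyadenylation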
Numbers stand for hits; 0 = inactive; ? = inconclusive; - = no result shown.

SMILES | T cruzi inh | Beta apoptosis | CSC inhib | Calb FLC | HIF activator | PolyA inh
COc1ccc(C(=O)C2CCCN(C/C=C/c3ccccc3OC)C2)c(OC)c1 (stereo unspecified) | 0 | 0 | 0 | 0 | 0 | 0
Clc1ccc(-n2cc(-c3ccc(Br)cc3)[n+]3c2CCCCC3)cc1 | 0 | 0 | 0 | 0 | 0 | 0
CCN1C(=O)C(CC(=O)Nc2ccc(OC)cc2)N(CCCN2CCN(c3ccc(F)cc3)CC2)C1=S (stereo unspecified) | 0 | 0 | 81 | 0 | 0 | 0
O=C(NNc1ccc(-c2csnn2)cc1)c1cc(Cl)cc(Cl)c1 | 0 | 0 | 87 | 0 | 0 | 0
O=C(O)c1cc(-c2ccc(O)cc2)on1 | 0 | 0 | 0 | 100 | 0 | 0
CCC(C)Nc1ccc(NC(C)CC)cc1 (stereo unspecified) | - | 108.8 | 81.5 | - | - | -
COc1cccc(/C=N/NC(=O)c2c(-c3ccccc3)noc2C)c1OC | 0 | 0 | 0 | 0 | 0 | 0
CC(=O)Nc1sc2c(c1-c1nc3ccccc3s1)CCN(C(C)C)C2 | - | 100.2 | 0 | - | - | -
O=C(NCc1cn(-c2ccccc2)nc1-c1ccc(F)cc1)c1cccc([N+](=O)[O-])c1 | 61 | 0 | 0 | 0 | 0 | 0
CN(Cc1cccs1)C(=O)COC(=O)CNC(N)=O | 0 | 0 | - | 0 | 0 | 0
CC(C)(C)c1nc(NC(=O)Nc2ccccc2)sc1Br | 57 | 0 | 0 | 0 | 0 | 0
C=CCc1cccc(/C=N/NC(=O)CCCNc2ccc(C)cc2)c1O | 0 | 0 | 0 | 0 | 0 | 0
Cc1ccc(-c2cc(C(=O)N3CCCCCC3)no2)cc1 | 0 | 0 | 0 | 0 | 12 | 0
COc1ccc(-c2csc(NC(=S)NC(=O)/C=C/c3ccco3)n2)cc1OC | 0 | 0 | 79.1 | 0 | 0 | 0
Cc1nc(-c2cccc(NC(=O)c3ccc(-n4cccn4)cc3)c2)cs1 | - | 0 | 0 | - | - | -
COc1cc(OC)c(OC)cc1CNCC1COc2ccccc2O1 (stereo unspecified) | 0 | 0 | 0 | 0 | 0 | 0
Cc1cc(N(C)N)nc(NC(=O)NS(=O)(=O)c2ccccc2Cl)n1 | 0 | 0 | 0 | 0 | 0 | 0
COC(=O)CCCCCCCCCC[N+]1(C)CCCCC1 | 0 | 0 | 0 | 0 | 0 | 0
COc1ccc(N(CC(=O)NCc2ccccc2OC)S(=O)(=O)c2ccccc2[N+](=O)[O-])c(OC)c1 | 0 | 0 | 0 | 0 | 0 | 0
C=CCc1cccc(/C=N/NC(=O)C(C)Nc2cccc(C)c2)c1O (stereo unspecified) | 81 | 0 | 0 | 0 | 0 | 0
CC1(C(=O)N/N=C/c2ccc([N+](=O)[O-])o2)CC1(Br)Br (stereo unspecified) | 0 | 0 | 0 | 92 | 0 | 0
O=C(Cc1ccccn1)c1ccc(Cl)cc1 | 0 | 0 | 0 | 0 | 0 | 0
Cc1nn(Cc2ccc(Cl)cc2)c(C)c1NC(=O)CCCn1nc([N+](=O)[O-])c(Cl)c1C | 57 | 0 | 0 | 0 | 0 | 0
CCOc1ccc(CN2CCN(Cc3cnn(CC)c3C)CC2CCO)cc1 (stereo unspecified) | 0 | 0 | 0 | 0 | 0 | 0
CC(C)COc1ccc(-c2nn(-c3ccccc3)cc2C(=O)Nc2nccs2)cc1 | 63.8 | - | 0 | 0 | 0 | 0
SMILES | T cruzi inh | Beta apoptosis | CSC inhib | Calb FLC | HIF activator | PolyA inh
O=Cc1cn(-c2ccccc2)nc1-c1ccccc1 | 0 | - | 0 | 0 | 0 | 0
COc1ccc(/C=N/N2C(=O)CSC2=S)cc1 | 0 | 0 | 0 | 0 | 0 | 0
Cn1nc([N+](=O)[O-])nc1Oc1ccccc1 | 79.4 | - | - | 0 | 0 | 0
O=C(NNc1cccc(Cl)c1)c1cccnc1Cl | 0 | 0 | 0 | 33 | 0 | 0
COc1ccc(CCNC(=O)CN(c2ccccc2OC)S(=O)(=O)c2ccc(C)cc2)cc1 | 60 | - | 0 | 0 | 0 | 0
COCCN1C=C(C(=O)OC)C(c2ccc3c(c2)OCO3)C(C(=O)OC)=C1 | 0 | 0 | 0 | 0 | 0 | 0
Cc1cccc(Nc2nc(NCc3ccco3)c3ccccc3n2)c1 | 0 | 91 | 113 | 0 | 0 | 0
Cc1ccc(Nc2c(-c3ccc(C)o3)nc3ncccn23)cc1 | 0 | 0 | 0 | 0 | 0 | 57
O=C(CCCN1C(=O)c2cccc3cccc(c23)C1=O)N1CCN(c2ncccn2)CC1 | 0 | 0 | 0 | - | 0 | -
O=C(Nc1ccccc1Cl)Nc1ccccc1Cl | 0 | 0 | 0 | 0 | 0 | 0
O=C(Nc1ccccc1-c1nc2ccccc2[nH]1)c1ccc(S(=O)(=O)N2CCCCC2)cc1 | 58.5 | - | - | 0 | 0 | 0
CCCOC(=O)c1ccc(Oc2cn[nH]c2-c2ccc(O)cc2O)cc1 | 0 | 0 | 0 | 0 | 0 | 0
O=C1c2cccc3cccc(c23)C(=O)N1CCN1CCN(CC(O)COc2ccc3ccccc3c2)CC1 (stereo unspecified) | 0 | 0 | 104.5 | 0 | 0 | 0
O=C(OCC(=O)N1CCC(Cc2ccccc2)CC1)c1cc(Br)ccc1O | - | 0 | 0 | - | - | -
CCCc1c(C(=O)Nc2ccc(F)cc2F)cnn1-c1ccccc1 | - | 0 | 0 | 0 | 0 | 0
COc1cc(/C=C2\SC(=S)N(NC(=O)c3ccncc3)C2=O)ccc1O | 0 | 0 | 0 | 0 | 0 | 91.8
O=[N+]([O-])c1cccc(/C=N/NC2CCS(=O)(=O)C2)c1 (stereo unspecified) | 0 | 0 | 0 | 0 | 0 | 0
CCOc1cccc(CN2CCCC(N3CCc4cc(OC)c(OC)cc4C3)C2)c1O (stereo unspecified) | 65 | 0 | 0 | 0 | 0 | 0
O=C(O/N=C(\c1ccccc1)c1ccccn1)c1cccc2ccccc12 | 0 | 0 | 0 | 0 | 0 | 0
C#CC[N+]1(CC#Cc2ccccc2)CCCC1 | 0 | 0 | 0 | 0 | 0 | 0
Cc1ccc(NC2CCCN(C(=O)CCc3ccncc3)C2)cc1C (stereo unspecified) | 63 | 0 | 0 | 0 | 0 | 0
COc1ccccc1C(=O)NCCC(=O)NCc1ccncc1 | - | 0 | - | - | - | -
CCNC(=S)N(CCc1c(C)[nH]c2ccc(Cl)cc12)Cc1ccco1 | 72 | 0 | 0 | 0 | 0 | 0
CS(=O)(=O)c1ccc(NC(=O)c2cccc(S(=O)(=O)N3CCN(Cc4ccccc4)CC3)c2)cc1 | 0 | 0 | 0 | 0 | 0 | 0
CCn1cc([N+](=O)[O-])c(C(=O)N2CCCc3ccccc32)n1 | 0 | - | - | 0 | 0 | 0
SMILES | T cruzi inh | Beta apoptosis | CSC inhib | Calb FLC | HIF activator | PolyA inh
Cc1ccc(S(=O)(=O)CCC(=O)c2cccc([N+](=O)[O-])c2)cc1 | 58.0 | 0 | 0 | 0 | 0 | 0
Nc1cc(Cl)ccc1C(=O)OCC(=O)N1CCOCC1 | 0 | 0 | 0 | 0 | 0 | 0
CSCCC1NC2(C(=O)Nc3c(Cl)cccc32)[C@@H]2C(=O)N(C3CCCC3)C(=O)[C@H]12 (stereo partly specified) | 0 | 0 | 0 | 0 | 0 | 0
COC(=O)CC1C(=O)NCCN1C(=O)CSc1nnc(Nc2ccc(OC)cc2)s1 (stereo unspecified) | 0 | 0 | 0 | 0 | 236 | 0
Cc1ccccc1C(=O)N/N=C/c1cccc2ccccc12 | 0 | 0 | 0 | 0 | 0 | 0
COc1ccccc1CCC(=O)N1CCN(S(=O)(=O)c2cccc(F)c2)CC1 | 0 | 0 | 0 | 0 | 0 | 0
Cc1cc(C)cc(NC(=O)CSc2nc3c(oc4ccccc43)c(=O)n2-c2ccccc2)c1 | 55 | 0 | 0 | 0 | 0 | 0
CCCc1c(O)nc(SC2CC(=O)N(c3ccc(C)c(Cl)c3)C2=O)[nH]c1=O (stereo unspecified) | 0 | 0 | 0 | 0 | 0 | 0
